In ChEMBL document CHEMBL4270599, “Synthesis of a 3'-C-ethynyl-β-d-ribofuranose purine nucleoside library: Discovery of C7-deazapurine analogs as potent antiproliferative nucleosides” (Eur J Med Chem, 2018):

Legend:
SN12C [1] = assay: Growth inhibition of human SN12C cells assessed as cell growth at 10^-7 M incubated for 48 hrs by sulforhodamine B assay relative to control; format: functional; conditions: read-out: Activity
A549 [2] = assay: Growth inhibition of human A549/ATCC cells assessed as cell growth at 10^-7 M incubated for 48 hrs by sulforhodamine B assay relative to control; format: functional; conditions: A549, 48 h, read-out: Activity
SK-OV-3 = assay: Growth inhibition of human SKOV3 cells assessed as cell growth at 10^-8 M incubated for 48 hrs by sulforhodamine B assay relative to control; format: functional; conditions: SK-OV-3, 48 h, read-out: Activity
HCT-15 = assay: Growth inhibition of human HCT15 cells assessed as cell growth at 10^-8 M incubated for 48 hrs by sulforhodamine B assay relative to control; format: functional; conditions: HCT-15, 48 h, read-out: Activity
CCRF-CEM = assay: Growth inhibition of human CCRF-CEM cells assessed as cell growth at 10^-8 M incubated for 48 hrs by sulforhodamine B assay relative to control; format: functional; conditions: read-out: Activity
MCF7 = assay: Growth inhibition of human MCF7 cells assessed as cell growth at 10^-8 M incubated for 48 hrs by sulforhodamine B assay relative to control; format: functional; conditions: MCF7, 48 h, read-out: Activity
HT-29 = assay: Growth inhibition of human HT-29 cells assessed as cell growth at 10^-4 M incubated for 48 hrs by sulforhodamine B assay relative to control; format: functional; conditions: HT-29, 48 h, read-out: Activity
SF-268 [3] = assay: Growth inhibition of human SF268 cells assessed as cell growth at 10^-6 M incubated for 48 hrs by sulforhodamine B assay relative to control; format: functional; conditions: SF-268, 48 h, read-out: Activity
OVCAR-4 = assay: Growth inhibition of human OVCAR4 cells assessed as cell growth at 10^-6 M incubated for 48 hrs by sulforhodamine B assay relative to control; format: functional; conditions: OVCAR-4, 48 h, read-out: Activity
A498 [4] = assay: Growth inhibition of human A498 cells assessed as cell growth at 10^-6 M incubated for 48 hrs by sulforhodamine B assay relative to control; format: functional; conditions: A498, 48 h, read-out: Activity
ACHN = assay: Growth inhibition of human ACHN cells assessed as cell growth at 10^-8 M incubated for 48 hrs by sulforhodamine B assay relative to control; format: functional; conditions: read-out: Activity
SF-268 [5] = assay: Growth inhibition of human SF268 cells assessed as cell growth at 10^-7 M incubated for 48 hrs by sulforhodamine B assay relative to control; format: functional; conditions: SF-268, 48 h, read-out: Activity
UO-31 = assay: Growth inhibition of human UO31 cells assessed as cell growth at 10^-8 M incubated for 48 hrs by sulforhodamine B assay relative to control; format: functional; conditions: UO-31, 48 h, read-out: Activity
TK-10 [6] = assay: Growth inhibition of human TK10 cells assessed as cell growth at 10^-7 M incubated for 48 hrs by sulforhodamine B assay relative to control; format: functional; conditions: TK-10, 48 h, read-out: Activity
OVCAR-8 = assay: Growth inhibition of human OVCAR8 cells assessed as cell growth at 10^-8 M incubated for 48 hrs by sulforhodamine B assay relative to control; format: functional; conditions: OVCAR-8, 48 h, read-out: Activity
786-0 = assay: Cytotoxicity against human 786-0 cells after 48 hrs by SRB assay; format: functional; conditions: 786-0, 48 h
DU-145 = assay: Growth inhibition of human DU145 cells assessed as cell growth at 10^-5 M incubated for 48 hrs by sulforhodamine B assay relative to control; format: functional; conditions: DU-145, 48 h, read-out: Activity
MOLT-4 = assay: Growth inhibition of human MOLT4 cells assessed as cell growth at 10^-7 M incubated for 48 hrs by sulforhodamine B assay relative to control; format: functional; conditions: MOLT-4, 48 h, read-out: Activity
SK-MEL-5 = assay: Cytotoxicity against human SK-MEL-5 cells after 48 hrs by SRB assay; format: functional; conditions: SK-MEL-5, 48 h
[7] = Antiproliferative activity against HMVEC-d cells after 4 days by Coulter counter method; format: cell-based; conditions: Homo sapiens, 96 h
Summary of the method: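 Primary HUVEC, primary HMVEC-d and the HMEC-1 line seeded at 20,000 cells/well in gelatin-coated plates in EC growth medium (EGM2). After overnight incubation, 5-fold compound dilutions added. Cells proliferated four days with compound, then trypsinized and counted by Coulter counter to derive IC₅₀.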

OVCAR-5 = assay: Growth inhibition of human OVCAR5 cells assessed as cell growth at 10^-5 M incubated for 48 hrs by sulforhodamine B assay relative to control; format: functional; conditions: OVCAR-5, 48 h, read-out: Activity
A498 [8] = assay: Growth inhibition of human A498 cells assessed as cell growth at 10^-7 M incubated for 48 hrs by sulforhodamine B assay relative to control; format: functional; conditions: A498, 48 h, read-out: Activity
RPMI-8226 = assay: Growth inhibition of human RPMI8226 cells assessed as cell growth at 10^-7 M incubated for 48 hrs by sulforhodamine B assay relative to control; format: functional; conditions: RPMI-8226, 48 h, read-out: Activity
SN12C [9] = assay: Cytotoxicity against human SN12C cells after 48 hrs by SRB assay; format: functional
SR = assay: Growth inhibition of human SR cells assessed as cell growth at 10^-8 M incubated for 48 hrs by sulforhodamine B assay relative to control; format: functional; conditions: read-out: Activity
A549 [10] = assay: Growth inhibition of human A549/ATCC cells assessed as cell growth at 10^-4 M incubated for 48 hrs by sulforhodamine B assay relative to control; format: functional; conditions: A549, 48 h, read-out: Activity
TK-10 [11] = assay: Cytotoxicity against human TK10 cells after 48 hrs by SRB assay; format: functional; conditions: TK-10, 48 h
EKVX = assay: Growth inhibition of human EKVX cells assessed as cell growth at 10^-6 M incubated for 48 hrs by sulforhodamine B assay relative to control; format: functional; conditions: read-out: Activity
SW-620 = assay: Growth inhibition of human SW620 cells assessed as cell growth at 10^-6 M incubated for 48 hrs by sulforhodamine B assay relative to control; format: functional; conditions: SW-620, 48 h, read-out: Activity
PC-3 = assay: Growth inhibition of human PC3 cells assessed as cell growth at 10^-5 M incubated for 48 hrs by sulforhodamine B assay relative to control; format: functional; conditions: PC-3, 48 h, read-out: Activity
HCT-116 = assay: Growth inhibition of human HCT116 cells assessed as cell growth at 10^-6 M incubated for 48 hrs by sulforhodamine B assay relative to control; format: functional; conditions: HCT-116, 48 h, read-out: Activity
SN12C [12] = assay: Growth inhibition of human SN12C cells assessed as cell growth at 10^-5 M incubated for 48 hrs by sulforhodamine B assay relative to control; format: functional; conditions: read-out: Activity
HL-60(TB) = assay: Growth inhibition of human HL-60(TB) cells assessed as cell growth at 10^-5 M incubated for 48 hrs by sulforhodamine B assay relative to control; format: functional; conditions: HL-60, 48 h, read-out: Activity
[13] = read-out: LC50 (the source's name)
[14] = read-out: pLC50 (the source's name) (converted)

C#C[C@@]1(O)[C@@H](CO)O[C@@H](n2cc(Cl)c3c(N)ncnc32)[C@@H]1O
growth at 0.1 µM (SN12C [1]): 53 to 72%
growth at 0.1 µM (A549 [2]): 61 to 77%
growth at 0.01 µM (SK-OV-3): 84 to 94%
growth at 0.01 µM (HCT-15): 78 to 80%
growth at 0.01 µM (CCRF-CEM): 96 to 97%
growth at 0.01 µM (MCF7): 67 to 75%
growth at 100 µM (HT-29): 1%
growth at 1 µM (SF-268 [3]): 23 to 24%
growth at 1 µM (OVCAR-4): 5 to 13%
growth at 1 µM (A498 [4]): -63%
growth at 0.01 µM (ACHN): 95%
growth at 0.1 µM (SF-268 [5]): 77 to 80%
growth at 0.01 µM (UO-31): 67 to 82%
growth at 0.1 µM (TK-10 [6]): 100 to 101%
growth at 0.01 µM (OVCAR-8): 50 to 62%
GI50 (786-0; read-out: GI50): 0.308 to 0.336 µM
LC50 (lethal concentration, 50% cell kill) (786-0; read-out: LC50): 5.21 to 5.7 µM
TGI (786-0; read-out: TGI): 1.31 to 1.34 µM
growth at 10 µM (DU-145): 1 to 2%
growth at 0.1 µM (MOLT-4): 62 to 67%
GI50 (SK-MEL-5; read-out: GI50): 0.109 to 0.14 µM
TGI (SK-MEL-5; read-out: TGI): 0.268 to 0.343 µM
IC50 [7]: < 0.00128 µM
growth at 10 µM (OVCAR-5): 13 to 14%
growth at 0.1 µM (A498 [8]): 105 to 111%
growth at 0.1 µM (RPMI-8226): 64 to 65%
GI50 (SN12C [9]; read-out: GI50): 0.113 to 0.23 µM
CC50 (SN12C [9]; [13]): > 100 µM
growth at 0.01 µM (SR): 107 to 108%
growth at 100 µM (A549 [10]): 8 to 12%
GI50 (TK-10 [11]; read-out: GI50): 0.302 to 0.334 µM
TGI (TK-10 [11]; read-out: TGI): 0.891 to 1.72 µM
CC50 (TK-10 [11]; [14]): > 100 µM
growth at 1 µM (EKVX): 10%
growth at 1 µM (SW-620): 2 to 7%

C#C[C@@]1(O)[C@@H](CO)O[C@@H](n2cc(F)c3c(N)ncnc32)[C@@H]1O
growth at 0.1 µM (SN12C [1]): 80%
growth at 0.1 µM (A549 [2]): 92%
growth at 0.01 µM (SK-OV-3): 96%
growth at 0.01 µM (HCT-15): 97%
growth at 10 µM (PC-3): -10%
growth at 1 µM (HCT-116): 4%
growth at 0.01 µM (CCRF-CEM): 95%
growth at 0.01 µM (MCF7): 89%
growth at 10 µM (SN12C [12]): -8%
growth at 100 µM (HT-29): 2%
growth at 1 µM (SF-268 [3]): 42%
growth at 1 µM (OVCAR-4): 50%
growth at 1 µM (A498 [4]): 43%
growth at 0.01 µM (ACHN): 102%
growth at 0.1 µM (SF-268 [5]): 105%
growth at 0.01 µM (UO-31): 94%
growth at 10 µM (HL-60(TB)): -17%
growth at 0.1 µM (TK-10 [6]): 102%
growth at 0.01 µM (OVCAR-8): 96%
TGI (786-0; read-out: TGI): 2.84 µM
GI50 (786-0; read-out: pGI50 (converted)): 0.708 µM
TGI (786-0; read-out: pTGI (converted)): 2.82 µM
growth at 10 µM (DU-145): 1%
growth at 0.1 µM (MOLT-4): 86%
TGI (SK-MEL-5; read-out: TGI): 1.33 µM
GI50 (SK-MEL-5; read-out: pGI50 (converted)): 0.269 µM
CC50 (SK-MEL-5; [14]): 4.17 µM
TGI (SK-MEL-5; read-out: pTGI (converted)): 1.35 µM
IC50 [7]: < 0.00128 µM
growth at 10 µM (OVCAR-5): 5%
growth at 0.1 µM (A498 [8]): 95%
growth at 0.1 µM (RPMI-8226): 76%
TGI (SN12C [9]; read-out: TGI): 4.74 µM
CC50 (SN12C [9]; [14]): > 100 µM
TGI (SN12C [9]; read-out: pTGI (converted)): 4.79 µM
growth at 0.01 µM (SR): 101%
CC50 (TK-10 [11]; [13]): > 100 µM
TGI (TK-10 [11]; read-out: TGI): 6.56 µM
GI50 (TK-10 [11]; read-out: pGI50 (converted)): 0.741 µM
TGI (TK-10 [11]; read-out: pTGI (converted)): 6.61 µM
growth at 1 µM (EKVX): 43%
growth at 1 µM (SW-620): 4%
